Experimental data as given in ChEMBL document CHEMBL1132212, “Structure-activity relationship of small-sized HIV protease inhibitors containing allophenylnorstatine” (J Med Chem, 1999).

Key:
[1] = Bioavailability in rat after i.d. administration; assay type: ADME, organism-based; conditions: in vivo
Procedure, shortened: (§1)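 Three male Sprague–Dawley rats (300–400 g) per compound were anesthetized and dosed at 10 mg/kg in 50% PEG. Dosing was iv via the femoral vein or id by tube into the duodenum. Plasma was extracted with internal standard and analyzed by C18 HPLC with UV at 210 nm. Analysis was noncompartmental; F was calculated from id vs iv AUC. Values are mean ± SEM.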

[2] = target: Human immunodeficiency virus type 1 protease (Human immunodeficiency virus 1) (UniProt Q72874); assay: Inhibition of recombinant HIV-1 protease (NY-5) using 50 nM
Procedure, shortened: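 Recombinant HIV-1 protease (NY5 sequence) was expressed in E. coli and purified. It was preincubated with inhibitor in DMSO for 5 min at 37 °C in MES–NaOH pH 6.0 with DTT and EDTA. Substrate H-SQNYPIV-OH was then added for 60 min at 37 °C, and the reaction was stopped with TFA. The PIV product was measured by reverse-phase HPLC at 215 nm against a synthetic standard.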

[3] = tested on: CEM-SS; assay: Antiviral activity was determined based on inhibition of HIV-1 IIIB induced cytopathic effects in CEM-SS cells in vitro using tetrazolium reagent.; assay type: functional, cell-based; conditions: Homo sapiens
Procedure, shortened: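 CEM-SS cells (2.5 × 10^4 cells/mL) were cultured with HIV-1 IIIB and compound in RPMI-1640 with 10% FCS and gentamicin for 6 days at 37 °C in 5% CO2. The virus titer was set to kill all cells by day 6. Cytopathic effect was read by XTT staining, and IC50 was taken as the mean of duplicates.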

[4] = Maximum plasma concentration (Cmax) was determined in rats after intraduodenal administration of the drug; assay type: ADME, organism-based; design: route intraduodenal; conditions: rat; procedure, shortened: as §1
[5] = target: Human immunodeficiency virus type 1 protease (Human immunodeficiency virus 1, UniProt Q72874); assay: Inhibition of recombinant HIV-1 protease (NY-5)
[6] = Time of maximum plasma concentration (Tmax) was determined in rats after intraduodenal administration of the drug.; assay type: ADME, organism-based; conditions: rat; procedure, shortened: as §1
[7] = Toxic concentration was determined for CEM-SS cells; assay type: toxicity, cell-based; conditions: human, read-out: TC50 (the source's name)
Procedure, shortened: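 CEM-SS cells (2.5 × 10^4 cells/mL) were exposed to compound in RPMI-1640 with 10% FCS and gentamicin for 6 days at 37 °C in 5% CO2. Viability was read by XTT staining, and TC50 was taken as the mean of duplicates.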

[8] = Plasma half life was determined in rats after intravenous administration of the drug.; assay type: ADME, organism-based; conditions: rat; procedure, shortened: as §1
[9] = target: Human immunodeficiency virus type 1 protease (Human immunodeficiency virus 1) (UniProt Q72874); assay: Inhibition of recombinant HIV-1 protease (NY-5) using 5 uM
[10] = target: Human immunodeficiency virus type 1 protease (Human immunodeficiency virus 1) (UniProt Q72874); assay: Inhibition of recombinant HIV-1 protease (NY-5) using 50 nM
[11] = Time of maximum plasma concentration (Tmax) was determined in fasted dogs after oral administration of 25 mg/kg of the compound.; assay type: ADME, organism-based, Canis lupus familiaris; design: dose 25 mg/kg, route oral; conditions: dog
Procedure, shortened: (§2)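 Male beagles (7–10 kg) were assigned six per group. Each received 25 mg/kg from a 12.5 mg/mL solution in 50% PEG-in-water, either as an iv bolus via the cephalic vein or by oral gavage, fed or fasted overnight. Plasma was measured by HPLC. Analysis was noncompartmental: trapezoidal AUC, terminal-slope t1/2, CL = dose/AUC, Vdss from AUMC/AUC, and F from oral vs iv AUC. Values are mean ± SEM.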

[12] = tested on: Canis familiaris; assay: Area under curve (AUC) was determined in fasted dogs after oral administration of 25 mg/kg of the compound; assay type: ADME, organism-based, Canis lupus familiaris; design: dose 25 mg/kg, route oral; conditions: dog, in vivo; procedure, shortened: as §2
[13] = tested on: Canis familiaris; assay: Area under curve (AUC) was determined in dogs fed after oral administration of 25 mg/kg of the compound; assay type: ADME, organism-based, Canis lupus familiaris; design: dose 25 mg/kg, route oral; conditions: dog, in vivo; procedure, shortened: as §2
[14] = Maximum plasma concentration (Cmax) was determined in dogs fed after oral administration of 25 mg/kg of the compound.; assay type: ADME, organism-based, Canis lupus familiaris; design: dose 25 mg/kg, route oral; conditions: dog; procedure, shortened: as §2
[15] = tested on: Canis familiaris; assay: Area under curve (AUC) was determined in dogs fed after intravenous administration of 25 mg/kg of the compound; assay type: ADME, organism-based, Canis lupus familiaris; design: dose 25 mg/kg, route intravenous; conditions: dog, in vivo; procedure, shortened: as §2
[16] = Volume of distribution (Vdss) was determined in dogs after intravenous administration of 25 mg/kg of the compound.; assay type: ADME, organism-based, Canis lupus familiaris; design: dose 25 mg/kg, route intravenous; conditions: dog, in vivo, read-out: Vdss; procedure, shortened: as §2
[17] = Maximum plasma concentration (Cmax) was determined in fasted dogs after oral administration of 25 mg/kg of the compound.; assay type: ADME, organism-based, Canis lupus familiaris; design: dose 25 mg/kg, route oral; conditions: dog; procedure, shortened: as §2
[18] = Time of maximum plasma concentration (Tmax) was determined in dogs fed after oral administration of 25 mg/kg of the compound.; assay type: ADME, organism-based, Canis lupus familiaris; design: dose 25 mg/kg, route oral; conditions: dog; procedure, shortened: as §2
[19] = Percent bioavailability (F%) was determined in dogs fed after oral administration of 25 mg/kg of the compound; assay type: ADME, organism-based, Canis lupus familiaris; conditions: dog, in vivo; procedure, shortened: as §2
[20] = Plasma half life was determined in dogs after intravenous administration of 25 mg/kg of the compound.; assay type: ADME, organism-based, Canis lupus familiaris; design: dose 25 mg/kg, route intravenous; conditions: dog; procedure, shortened: as §2
[21] = Percent bioavailability (F%) was determined in fasted dogs after oral administration of 25 mg/kg of the compound.; assay type: ADME, organism-based, Canis lupus familiaris; conditions: dog, in vivo; procedure, shortened: as §2
[22] = Plasma clearance rate (CL) was determined in dogs after intravenous administration of 25 mg/kg of the compound.; assay type: ADME, organism-based, Canis lupus familiaris; design: dose 25 mg/kg, route intravenous; conditions: dog; procedure, shortened: as §2

Structure (SMILES)	inhibition [2]	IC50 [3]	Ki [5]	CC50 [7]	inhibition [9]	other results
CCc1c(O)cccc1C(=O)N[C@@H](Cc1ccccc1)[C@H](O)C(=O)N1CSC(C)(C)[C@H]1C(=O)NC(C)(C)C	84%	92 nM	2.24 nM	> 20 µM	99%	bioavailability [1]: 37%; Cmax [4]: 1160 nM; Tmax [6]: 30 min; half-life [8]: 84 min
Cc1cccc(C)c1CNC(=O)[C@@H]1CSCN1C(=O)[C@@H](O)[C@H](Cc1ccccc1)NC(=O)c1cccc(O)c1C	75%	–	4.8 nM	–	–	–
CC(C)(C)NC(=O)[C@@H]1CSCN1C(=O)[C@@H](O)[C@H](Cc1ccccc1)NC(=O)COc1ccccc1	–	–	–	–	48%	–
CCc1c(O)cccc1C(=O)N[C@@H](Cc1ccccc1)[C@H](O)C(=O)N1CSC[C@H]1C(=O)NC(C)(C)C	46%	–	22.2 nM	–	98%	bioavailability [1]: 36.2%; Cmax [4]: 1730 nM; Tmax [6]: 30 min; half-life [8]: 74 min
Cc1cccc(CNC(=O)[C@@H]2CSCN2C(=O)[C@@H](O)[C@H](Cc2ccccc2)NC(=O)c2cccc(O)c2C)c1	18%	–	–	–	–	–
Cc1cccc(C)c1OCC(=O)N[C@@H](Cc1ccccc1)[C@H](O)C(=O)N1CSC[C@H]1C(=O)NC(C)(C)C	56%	> 200 nM	21.7 nM	> 20 µM	95%	–
CC(C)(C)NC(=O)[C@@H]1CSCN1C(=O)[C@@H](O)[C@H](Cc1ccccc1)NC(=O)c1cccc(O)c1	–	–	–	–	76%	–
CCc1cccc(C)c1OCC(=O)N[C@@H](Cc1ccccc1)[C@H](O)C(=O)N1CSC[C@H]1C(=O)NC(C)(C)C	32%	–	–	–	94%	–
Cc1c(O)cccc1C(=O)N[C@@H](Cc1ccccc1)[C@H](O)C(=O)N1CSC[C@H]1C(=O)NC(C)(C)C	36%	> 200 nM	24.9 nM	> 20 µM	97%	bioavailability [1]: 33.9%; Cmax [4]: 2910 nM; Tmax [6]: 30 min; half-life [8]: 59 min
CCc1c(O)cccc1C(=O)N[C@@H](Cc1ccccc1)[C@H](O)C(=O)N1CSC(C)(C)[C@H]1C(=O)NCc1ccccc1C	97%	11 nM	0.19 nM	> 20 µM	–	bioavailability [1]: 10%; Cmax [4]: 230 nM; Tmax [6]: 10 min; half-life [8]: 126 min
CCCc1cccc(C)c1OCC(=O)N[C@@H](Cc1ccccc1)[C@H](O)C(=O)N1CSC[C@H]1C(=O)NC(C)(C)C	35%	–	–	–	97%	–
Cc1c(O)cccc1C(=O)N[C@@H](Cc1ccccc1)[C@H](O)C(=O)N1CSC(C)(C)[C@H]1C(=O)NCc1ccccc1C(F)(F)F	88%	–	–	–	–	–
Cc1c(N)cccc1C(=O)N[C@@H](Cc1ccccc1)[C@H](O)C(=O)N1CSC[C@H]1C(=O)NC(C)(C)C	–	–	–	–	81%	–
Cc1ccc(CNC(=O)[C@@H]2CSCN2C(=O)[C@@H](O)[C@H](Cc2ccccc2)NC(=O)c2cccc(O)c2C)cc1	13%	–	–	–	–	–
Cc1c(O)cccc1C(=O)N[C@@H](Cc1ccccc1)[C@H](O)C(=O)N1CSC(C)(C)[C@H]1C(=O)NCc1ccccc1Cl	95%	34 nM	0.29 nM	> 20 µM	–	–
CC(C)(C)NC(=O)[C@@H]1CSCN1C(=O)[C@@H](O)[C@H](Cc1ccccc1)NC(=O)c1ccccc1	–	–	–	–	52%	–
Cc1cccc(C)c1OCC(=O)N[C@@H](Cc1ccccc1)[C@H](O)C(=O)N1CSC(C)(C)[C@H]1C(=O)NC(C)(C)C	35%	> 200 nM	1.4 nM	> 20 µM	97%	–
Cc1cccc(OCC(=O)N[C@@H](Cc2ccccc2)[C@H](O)C(=O)N2CSC[C@H]2C(=O)NC(C)(C)C)c1	–	–	–	–	38%	–
Cc1c(O)cccc1C(=O)N[C@@H](Cc1ccccc1)[C@H](O)C(=O)N1CSC[C@H]1C(=O)NCc1ccccc1	–	–	59 nM	–	–	inhibition [10]: 43%
Cc1ccccc1C(=O)N[C@@H](Cc1ccccc1)[C@H](O)C(=O)N1CSC[C@H]1C(=O)NC(C)(C)C	–	–	–	–	75%	–
Cc1ccccc1CNC(=O)[C@@H]1CSCN1C(=O)[C@@H](O)[C@H](Cc1ccccc1)NC(=O)c1cccc(O)c1C	–	> 200 nM	8.9 nM	> 20 µM	–	bioavailability [1]: 32.3%; Cmax [4]: 770 nM; Tmax [6]: 30 min; half-life [8]: 41 min
Cc1ccccc1CNC(=O)[C@H]1N(C(=O)[C@@H](O)[C@H](Cc2ccccc2)NC(=O)c2cccc(O)c2C)CSC1(C)C	96%	7 nM	0.33 nM	> 20 µM	–	Tmax [11]: 1 h; AUC [12]: 1150 µM·min; bioavailability [1]: 41.6%; AUC [13]: 1010 µM·min; Cmax [14]: 4.02 µM; AUC [15]: 51.6 µM·h; Vd [16]: 1.58 L/kg; Cmax [4]: 700 nM; Cmax [17]: 5.3 µM; Tmax [18]: 1.5 h; bioavailability [19]: 32.6%; Tmax [6]: 60 min; half-life [20]: 94 min; bioavailability [21]: 37.1%; half-life [8]: 93 min; clearance [22]: 14.7 mL/min/kg
Cc1ccc(OCC(=O)N[C@@H](Cc2ccccc2)[C@H](O)C(=O)N2CSC[C@H]2C(=O)NC(C)(C)C)cc1	–	–	–	–	44%	–
CS[C@H](NC(=O)COc1cccc2cnccc12)C(=O)N[C@@H](Cc1ccccc1)[C@H](O)C(=O)N1CSC[C@H]1C(=O)NC(C)(C)C	–	34 nM	0.74 nM	> 20 µM	–	–
Cc1ccccc1OCC(=O)N[C@@H](Cc1ccccc1)[C@H](O)C(=O)N1CSC[C@H]1C(=O)NC(C)(C)C	–	–	–	–	82%	–
CCCc1c(O)cccc1C(=O)N[C@@H](Cc1ccccc1)[C@H](O)C(=O)N1CSC[C@H]1C(=O)NC(C)(C)C	17%	–	–	–	92%	–
Cc1c(O)cccc1C(=O)N[C@@H](Cc1ccccc1)[C@H](O)C(=O)N1CSC(C)(C)[C@H]1C(=O)NC(C)(C)C	88%	19 nM	5.14 nM	> 20 µM	99%	bioavailability [1]: 39.4%; Cmax [4]: 2600 nM; Tmax [6]: 30 min; half-life [8]: 83 min
CS[C@H](NC(=O)COc1cccc2cnccc12)C(=O)N[C@@H](Cc1ccccc1)[C@H](O)C(=O)N1CSC(C)(C)[C@H]1C(=O)NC(C)(C)C	–	6 nM	0.088 nM	> 20 µM	–	–
CCc1cccc(CC)c1OCC(=O)N[C@@H](Cc1ccccc1)[C@H](O)C(=O)N1CSC[C@H]1C(=O)NC(C)(C)C	–	–	–	–	62%	–
